# Assay results taken from ChEMBL document CHEMBL1764979, “Nucleoside transport inhibitors: structure-activity relationships for pyrimido[5,4-d]pyrimidine derivatives that potentiate pemetrexed cytotoxicity in the presence of α1-acid glycoprotein” (J Med Chem, 2011).
# pIC50: −log10 of the molar value. Activity calls are given as the source filed them. No cut-off for these calls is given here.
# Tests used:
# [1] = test system: L1210; conditions: Mus musculus, at 1 µM;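 note: uptake of tritiated thymidine through ENT transporters, counted by liquid scintillation, with alpha1-acid glycoprotein added at 5 mg/ml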
# [2] = test system: COR-L23; test: Potentiation of pemetrexed-induced growth inhibitory activity in human COR-L23 cells at 1 uM by SRB assay in presence of thymidine and hypoxanthine; assay type: functional; design: scale not given: the % may be the effect or the level left
# Procedure, shortened: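 COR-L23 cells in RPMI 1640 with 10% FCS were seeded at 1 × 10^3/well and allowed to attach overnight. They were then given pemetrexed 200 nM, ± TdR 1 μM and HPX 10 μM (1% DMSO), ± inhibitor 1 μM, for three doublings, then fixed and read by SRB. % reversal = (growth arrest with pemetrexed + TdR/HPX + inhibitor)/(growth arrest with pemetrexed alone) × 100. Three independent experiments.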
# [3] = Inhibition of ENT-mediated [3H]thymidine incorporation in human COR-L23 cells by liquid scintillation counting; assay type: cell-based; conditions: COR-L23, 2 h
# Procedure, shortened: (§1)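 Log-phase COR-L23 cells were seeded at 2 × 10^4/well, left overnight, PBS-washed and given serum-free medium with inhibitor. 3H-TdR was added (final 100 nM, 6.2 GBq/mmol) for 2 h at 37 °C. Cells were washed in ice-cold PBS, lysed in 0.5 M NaOH for 30 min, harvested onto glass-fibre filters with TCA/water/MeOH rinses, and scintillation counted. Mean ± SD of three independent experiments.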
# [4] = test system: COR-L23; test: Inhibition of ENT-mediated [3H]thymidine incorporation in human COR-L23 cells at 1 uM by liquid scintillation counting; assay type: cell-based
# Procedure, shortened: as §1
# [5] = test system: L1210; test: Inhibition of ENT-mediated [3H]thymidine incorporation in mouse L1210 cells at 1 uM by liquid scintillation counting; assay type: cell-based; conditions: in the assay text read “transport” for “incorporation”
# Procedure, shortened: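 3H-TdR transport into murine L1210 leukaemia cells with inhibitor at 1.0 μM, tested with and without AGP (5 mg/mL). Mean and SD of three independent experiments.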
# [6] = Chemical stability of the compound; assay type: physicochemical
# [7] = test system: COR-L23; test: Inhibition of ENT-mediated [3H]thymidine incorporation in human COR-L23 cells at 0.1 uM by liquid scintillation counting; assay type: cell-based
# Procedure, shortened: as §1
# [8] = Aqueous solubility of the compound; assay type: physicochemical; conditions: buffer
pIC50 [3],Stability [6],solubility [8],SMILES,inhibition [1],Activity [2],inhibition [4],inhibition [5],inhibition [7]
8.10,Stable,–,COc1ccc(CNc2nc(NCC(C)OC(=O)Nc3ccccc3)nc3c(NCc4ccc(OC)c(OC)c4)nc(NCC(C)O)nc23)cc1OC (centres undefined),Active,>100%,97%,Active,81%
–,Stable,–,COc1ccc(CNc2nc(NCC(C)OC(=O)Nc3ccc(C(F)(F)F)cc3)nc3c(NCc4ccc(OC)c(OC)c4)nc(NCC(C)OC(=O)Nc4ccc(C(F)(F)F)cc4)nc23)cc1OC (centres undefined),–,–,–,inactive,–
–,Stable,–,COc1ccc(CNc2nc(NCC(C)OC(=O)Nc3ccc([N+](=O)[O-])cc3)nc3c(NCc4ccc(OC)c(OC)c4)nc(NCC(C)OC(=O)Nc4ccc([N+](=O)[O-])cc4)nc23)cc1OC (centres undefined),–,–,–,inactive,–
8.00,–,–,COc1ccc(CNc2nc(NCC(C)OC(=O)Nc3ccccc3)nc3c(NCc4ccc(OC)c(OC)c4)nc(NCC(O)CO)nc23)cc1OC (centres undefined),–,>100%,91%,–,69%
6.36,Unstable,–,CCOC(=O)[C@H](C)NC(=O)OC(C)CNc1nc(NCc2ccc(OC)c(OC)c2)c2nc(NCC(C)O)nc(NCc3ccc(OC)c(OC)c3)c2n1 (some centres undefined),–,–,68%,–,39%
7.36,–,–,COc1ccc(CNc2nc(NCC(C)OC(=O)[C@@H](N)C(C)C)nc3c(NCc4ccc(OC)c(OC)c4)nc(NCC(C)OC(=O)Nc4ccccc4)nc23)cc1OC (some centres undefined),–,>100%,92%,–,68%
–,–,–,COc1ccc(CNc2nc(NCC(C)OC(=O)CCC(=O)O)nc3c(NCc4ccc(OC)c(OC)c4)nc(NCC(C)OC(=O)CCC(=O)O)nc23)cc1OC (centres undefined),inactive,–,–,–,–
8.15,Unstable,–,COC(=O)[C@@H](NC(=O)OC(C)CNc1nc(NCc2ccc(OC)c(OC)c2)c2nc(NCC(C)O)nc(NCc3ccc(OC)c(OC)c3)c2n1)C(C)C (some centres undefined),–,–,95%,–,79%
–,Unstable,–,CCOC(=O)[C@H](Cc1ccccc1)NC(=O)OC(C)CNc1nc(NCc2ccc(OC)c(OC)c2)c2nc(NCC(C)O)nc(NCc3ccc(OC)c(OC)c3)c2n1 (some centres undefined),–,–,–,–,–
7.59,Stable,–,COc1ccc(CNc2nc(NCC(C)O)nc3c(NCc4ccc(OC)c(OC)c4)nc(NCC(C)O)nc23)cc1OC (centres undefined),Active,>100%,90%,> 90%,66%
–,–,–,COc1ccc(CNc2nc(NCC(C)OC(=O)CCC(=O)O)nc3c(NCc4ccc(OC)c(OC)c4)nc(NCC(C)O)nc23)cc1OC (centres undefined),Active,–,–,–,–
7.85,–,–,C=CCOc1ccc(CNc2nc(NCC(C)O)nc3c(NCc4ccc(OC)c(OC)c4)nc(NCC(C)O)nc23)cc1OC (centres undefined),–,–,96%,–,81%
–,Unstable,–,CCOC(=O)CNC(=O)OC(C)CNc1nc(NCc2ccc(OC)c(OC)c2)c2nc(NCC(C)OC(=O)NCC(=O)OCC)nc(NCc3ccc(OC)c(OC)c3)c2n1 (centres undefined),–,–,–,> 90%,–
7.17,Stable,–,COc1ccc(CNc2nc(NCC(C)OC(=O)Nc3ccc(C(F)(F)F)cc3)nc3c(NCc4ccc(OC)c(OC)c4)nc(NCC(C)O)nc23)cc1OC (centres undefined),Active,>100%,93%,Active,75%
–,Stable,–,COc1ccc(CNc2nc(NCC(C)OC(=O)Nc3ccccc3)nc3c(NCc4ccc(OC)c(OC)c4)nc(NCC(C)OC(=O)Nc4ccccc4)nc23)cc1OC (centres undefined),–,–,–,–,–
–,Stable,–,COc1ccc(NC(=O)OC(C)CNc2nc(NCc3ccc(OC)c(OC)c3)c3nc(NCC(C)OC(=O)Nc4ccc(OC)cc4)nc(NCc4ccc(OC)c(OC)c4)c3n2)cc1 (centres undefined),–,–,–,–,–
7.22,Stable,–,COc1ccc(CNc2nc(NCC(C)OC(=O)Nc3ccc([N+](=O)[O-])cc3)nc3c(NCc4ccc(OC)c(OC)c4)nc(NCC(C)O)nc23)cc1OC (centres undefined),Active,>100%,96%,Active,84%
6.66,Unstable,–,COc1ccc(CNc2nc(NCC(C)OP(=O)(O)O)nc3c(NCc4ccc(OC)c(OC)c4)nc(NCC(C)OC(=O)Nc4ccccc4)nc23)cc1OC (centres undefined),–,–,75%,–,53%
7.23,Unstable,–,CCOC(=O)CNC(=O)OC(C)CNc1nc(NCc2ccc(OC)c(OC)c2)c2nc(NCC(C)O)nc(NCc3ccc(OC)c(OC)c3)c2n1 (centres undefined),Active,–,94%,> 90%,85%
7.15,–,–,COc1ccc(CNc2nc(NCC(C)OC(=O)[C@@H](N)C(C)C)nc3c(NCc4ccc(OC)c(OC)c4)nc(NCC(C)OC(=O)[C@@H](N)C(C)C)nc23)cc1OC.Cl.Cl (some centres undefined),Active,>100%,87%,–,59%
8.15,Unstable,–,COc1ccc(CNc2nc(NCC(C)OC(=O)Nc3ccccc3)nc3c(NCc4ccc(OC)c(OC)c4)nc(NCC(C)OC(=O)CCC(=O)O)nc23)cc1OC (centres undefined),–,>100%,94%,–,75%
7.66,–,–,COc1ccc(CNc2nc(NCC(C)OC(=O)Nc3ccccc3)nc3c(NCc4ccc(OCCN5CCOCC5)c(OC)c4)nc(NCC(C)O)nc23)cc1OC (centres undefined),–,>100%,97%,–,80%
–,–,–,COc1ccc(CNc2nc(NCC(C)OC(=O)[C@@H](NC(=O)OC(C)(C)C)C(C)C)nc3c(NCc4ccc(OC)c(OC)c4)nc(NCC(C)OC(=O)[C@@H](NC(=O)OC(C)(C)C)C(C)C)nc23)cc1OC (some centres undefined),inactive,–,–,–,–
7.41,–,–,COc1ccc(CNc2nc(NCC(C)OC(=O)[C@@H](N)C(C)C)nc3c(NCc4ccc(OC)c(OC)c4)nc(NCC(C)O)nc23)cc1OC.Cl (some centres undefined),–,>100%,89%,–,64%
7.51,–,–,COc1ccc(CNc2nc(NC[C@H](C)O)nc3c(NCc4ccc(OC)c(OC)c4)nc(NC[C@H](C)O)nc23)cc1OC,–,–,93%,–,68%
–,–,–,COc1ccc(CNc2nc(NCC(C)OC(=O)[C@@H](NC(=O)OC(C)(C)C)C(C)C)nc3c(NCc4ccc(OC)c(OC)c4)nc(NCC(C)O)nc23)cc1OC (some centres undefined),inactive,–,–,–,–
8.40,Stable,–,COc1ccc(NC(=O)OC(C)CNc2nc(NCc3ccc(OC)c(OC)c3)c3nc(NCC(C)O)nc(NCc4ccc(OC)c(OC)c4)c3n2)cc1 (centres undefined),–,>100%,98%,–,84%
–,Unstable,Insoluble,CCOC(=O)[C@H](Cc1ccccc1)NC(=O)OC(C)CNc1nc(NCc2ccc(OC)c(OC)c2)c2nc(NCC(C)OC(=O)N[C@@H](Cc3ccccc3)C(=O)OCC)nc(NCc3ccc(OC)c(OC)c3)c2n1 (some centres undefined),–,–,–,–,–
7.82,–,–,OCCN(CCO)c1nc(N2CCCCC2)c2nc(N(CCO)CCO)nc(N3CCCCC3)c2n1 [DIPYRIDAMOLE],–,>100%,96%,–,78%
–,Unstable,Insoluble,CCOC(=O)[C@H](C)NC(=O)OC(C)CNc1nc(NCc2ccc(OC)c(OC)c2)c2nc(NCC(C)OC(=O)N[C@@H](C)C(=O)OCC)nc(NCc3ccc(OC)c(OC)c3)c2n1 (some centres undefined),–,–,–,–,–
